Results as given in ChEMBL document CHEMBL4706770, “SD-91 as A Potent and Selective STAT3 Degrader Capable of Achieving Complete and Long-Lasting Tumor Regression” (ACS Med Chem Lett, 2021).
Activity calls are given as the source filed them. The calls are words filed in the database; no cut-off is given here.

What was measured:
[1] = system: Mus musculus; assay: In vivo induction of STAT3 degradation in SCID mouse xenografted with human MOLM16 cells assessed as reduction in total STAT3 level in tumor tissue at 50 mg/kg, iv measured after 24 hrs by immunoblotting analysis; type: functional, organism-based
Procedure, shortened: (§1)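 SCID mice bearing MOLM-16 or SU-DHL-1 xenografts given a single iv dose of 50 mg/kg or dosing vehicle. Tumor lysates immunoblotted for p-STAT3 Y705 and total STAT3 at time points up to 48 h (MOLM-16) and 24 h (SU-DHL-1).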

[2] = system: Mus musculus; assay: In vivo induction of STAT3 degradation in SCID mouse xenografted with human SU-DHL-1 cells assessed as reduction in total STAT3 level in tumor tissue at 50 mg/kg, iv measured after 24 hrs by immunoblotting analysis; type: functional, organism-based; procedure, shortened: as §1
[3] = molecular target: T1, Signal transducer and activator of transcription 1-alpha/beta (Homo sapiens, UniProt P42224); assay: Binding affinity to human recombinant STAT1 assessed as dissociation constant incubated for 15 mins by biolayer interferometry
T1 sequence (P42224 whole entry): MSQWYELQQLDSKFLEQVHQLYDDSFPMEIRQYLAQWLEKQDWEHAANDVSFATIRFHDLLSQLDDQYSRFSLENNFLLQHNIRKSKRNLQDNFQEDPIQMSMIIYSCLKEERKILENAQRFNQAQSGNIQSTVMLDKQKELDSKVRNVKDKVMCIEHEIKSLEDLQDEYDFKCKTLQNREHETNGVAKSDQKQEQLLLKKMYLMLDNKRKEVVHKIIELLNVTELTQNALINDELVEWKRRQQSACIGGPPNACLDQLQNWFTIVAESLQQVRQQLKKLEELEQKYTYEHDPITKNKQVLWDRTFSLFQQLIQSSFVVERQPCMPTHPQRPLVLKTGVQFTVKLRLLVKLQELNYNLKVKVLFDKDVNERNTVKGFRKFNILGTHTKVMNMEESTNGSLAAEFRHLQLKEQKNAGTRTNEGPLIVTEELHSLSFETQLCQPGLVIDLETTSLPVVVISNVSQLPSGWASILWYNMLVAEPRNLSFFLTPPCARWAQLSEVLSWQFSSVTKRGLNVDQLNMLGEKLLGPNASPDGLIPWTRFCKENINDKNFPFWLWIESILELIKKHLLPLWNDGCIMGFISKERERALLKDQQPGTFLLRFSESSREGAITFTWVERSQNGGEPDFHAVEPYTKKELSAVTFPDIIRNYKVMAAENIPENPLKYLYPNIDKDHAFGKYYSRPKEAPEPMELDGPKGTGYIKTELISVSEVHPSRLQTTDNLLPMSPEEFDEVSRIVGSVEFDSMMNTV
Procedure, shortened: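 Biolayer interferometry with recombinant human STAT1, STAT2, STAT3, STAT4, STAT5A, STAT5B or STAT6 proteins containing their SH2 domain. Compound run in 2× serial dilutions from 200 nM. Kd taken from steady-state fitting of equilibrium responses against concentration using a 1:1 binding model.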

[4] = molecular target: Signal transducer and activator of transcription 3 (Homo sapiens, UniProt P40763); assay: Induction of STAT3 degradation in human MOLM-16 cells assessed as decrease in STAT3 level at 1 uM incubated for 4 hrs by proteomic analysis; type: cell-based; settings: MOLM16
Procedure, shortened: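 MOLM-16 cells treated with 1 or 10 μM for 4 h. Protein levels measured by quantitative proteomics across more than 7000 proteins.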

[5] = molecular target: Protein cereblon/Signal transducer and activator of transcription 2 (Homo sapiens) (UniProt Q96SW2+P52630); assay: Protac activity at CRBN/STAT2 in human MOLM16 cells assessed as STAT2 degradation at 0.25 to 100 uM incubated for 4 hrs by Western blot analysis; type: cell-based; settings: dose 0.25-100 µM
Procedure, shortened: (§2)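 Cells treated 4 h with compounds across 25 nM to 100 μM; STAT proteins detected by Western blot with GAPDH as loading control; STAT3 DC50 estimated by densitometry of STAT3 relative to GAPDH. Applies to MOLM-16 for all STATs, and to SU-DHL-1 and SUP-M2 for STAT3.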

[6] = (§3) Drug metabolism in buffer pH 4 assessed as conversion to (2-(((5S,8S,10aR)-8-(((S)-5-amino-1-(benzhydrylamino)-1,5-dioxopentan-2-yl)carbamoyl)-3-(8-(2-(2,6-dioxopiperidin-3-yl)-1-oxoisoindolin-4-yl)oct-7-ynoyl)-6-oxodecahydropyrrolo[1,2-a][1,5]diazocin-5-yl)carbamoyl)-1H-indole-5-carbonyl)phosphonic acid by measured after 2 days at 37 degC by LC/MS/MS analysis; settings: time 2.0 day
Procedure, shortened: (§4)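 Parent compound incubated in buffer at pH 4 or pH 8, at room temperature or 37 °C. Percentages of the parent, the hydrolysis product and the glutarimide ring-opened product followed over time, up to 96 h.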

[7] = molecular target: T2, Protein cereblon/Signal transducer and activator of transcription 6 (Homo sapiens) (UniProt P42226+Q96SW2); assay: Protac activity at CRBN/STAT6 in human MOLM16 cells assessed as STAT6 degradation at 0.25 to 100 uM incubated for 4 hrs by Western blot analysis; type: cell-based; settings: dose 0.25-100 µM; procedure, shortened: as §2
[8] = molecular target: T2, Protein cereblon/Signal transducer and activator of transcription 6 (Homo sapiens); assay: Protac activity at CRBN/STAT6 in human SUP-M2 cells assessed as STAT6 degradation at 0.25 to 100 uM incubated for 4 hrs by Western blot analysis; type: cell-based; settings: SUPM2, dose 0.25-100 µM
[9] = as §3, with “Stability of compound in” for “Drug metabolism in”, “pH 8” for “pH 4”, “by measuring half life” for “by measured after 2 days at 37 degC”; type: physicochemical
Procedure, shortened: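 SD-36 incubated in pH 8 buffer at room temperature; percentages of parent and hydrolysis products followed over time; half-life of conversion derived from the time course.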

[10] = molecular target: T2, Protein cereblon/Signal transducer and activator of transcription 6 (Homo sapiens); assay: In vivo protac activity at CRBN/STAT6 degradation in SCID mouse xenografted with human MOLM16 cells assessed as reduction in STAT6 in tumor tissue at 50 mg/kg, iv measured after 24 hrs by immunoblotting analysis; type: functional, organism-based
Procedure, shortened: (§5)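 SCID mice bearing MOLM-16 tumors given a single iv dose of 50 mg/kg or dosing vehicle. Tumor lysates immunoblotted for STAT3, STAT1 and STAT6 at time points from 1 h to at least 24 h.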

[11] = as §3, with “complete cell culture medium” for “buffer pH 4”, “as” for “as conversion to”, “acid” for “acid by measured”, “24 hrs” for “2 days at 37 degC”
Procedure, shortened: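 Parent compound incubated in the cell culture medium used for the cellular assays, with or without cells, at 37 °C. Percentages of the hydrolysis product and the glutarimide ring-opened product measured at time points up to 96 h.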

[12] = molecular target: T3, Protein cereblon/Signal transducer and activator of transcription 3 (Homo sapiens, UniProt P40763+Q96SW2); assay: Protac activity at CRBN/STAT3 in human SUP-M2 cells assessed as degradation of STAT3 incubated for 4 hrs by western blot analysis; type: cell-based; procedure, shortened: as §2
Target sequence in this assay (P40763 whole entry): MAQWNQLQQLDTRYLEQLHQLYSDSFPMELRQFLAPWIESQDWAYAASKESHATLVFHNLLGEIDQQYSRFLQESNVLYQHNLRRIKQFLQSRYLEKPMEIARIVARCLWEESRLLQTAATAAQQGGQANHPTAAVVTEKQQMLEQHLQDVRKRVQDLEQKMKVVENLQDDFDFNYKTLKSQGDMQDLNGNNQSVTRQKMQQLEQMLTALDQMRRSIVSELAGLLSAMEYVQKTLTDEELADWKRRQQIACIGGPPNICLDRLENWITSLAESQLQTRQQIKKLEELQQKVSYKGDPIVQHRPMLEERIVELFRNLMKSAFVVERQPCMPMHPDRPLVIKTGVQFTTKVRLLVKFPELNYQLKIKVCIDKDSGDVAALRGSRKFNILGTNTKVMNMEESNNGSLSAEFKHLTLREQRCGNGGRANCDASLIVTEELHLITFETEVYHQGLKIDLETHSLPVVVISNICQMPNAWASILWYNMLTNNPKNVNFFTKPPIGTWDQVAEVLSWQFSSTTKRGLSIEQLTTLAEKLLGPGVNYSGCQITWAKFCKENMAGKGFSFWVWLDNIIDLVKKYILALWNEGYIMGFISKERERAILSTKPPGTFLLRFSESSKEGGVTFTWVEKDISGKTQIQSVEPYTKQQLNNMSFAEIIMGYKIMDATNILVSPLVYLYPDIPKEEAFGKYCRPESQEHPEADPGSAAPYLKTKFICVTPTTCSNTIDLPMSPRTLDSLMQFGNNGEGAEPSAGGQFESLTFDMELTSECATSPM
Target sequence in this assay (Q96SW2 whole entry): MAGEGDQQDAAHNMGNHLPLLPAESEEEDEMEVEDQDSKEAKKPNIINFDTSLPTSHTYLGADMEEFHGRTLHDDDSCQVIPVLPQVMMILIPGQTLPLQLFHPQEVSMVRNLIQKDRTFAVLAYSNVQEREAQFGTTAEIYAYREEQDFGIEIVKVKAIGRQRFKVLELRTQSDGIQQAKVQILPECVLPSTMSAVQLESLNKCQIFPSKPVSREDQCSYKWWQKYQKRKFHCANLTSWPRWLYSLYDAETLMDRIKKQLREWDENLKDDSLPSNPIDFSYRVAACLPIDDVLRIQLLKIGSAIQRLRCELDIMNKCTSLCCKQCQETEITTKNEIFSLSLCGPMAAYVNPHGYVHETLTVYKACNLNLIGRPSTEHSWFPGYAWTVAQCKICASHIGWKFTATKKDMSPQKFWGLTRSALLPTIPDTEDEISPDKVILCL

[13] = Drug metabolism buffer pH 4 assessed as conversion to 5-amino-4-(4-(8-((5S,8S,10aR)-8-((S)-5-amino-1-(benzhydrylamino)-1,5-dioxopentan-2-ylcarbamoyl)-6-oxo-5-(5-(phosphonocarbonyl)-1H-indole-2-carboxamido)octahydropyrrolo[1,2-a][1,5]diazocin-3(4H)-yl)-8-oxooct-1-ynyl)-1-oxoisoindolin-2-yl)-5-oxopentanoic acid measured upto 100 hrs by LC/MS/MS analysis; settings: time hrs <=100; procedure, shortened: as §4
[14] = molecular target: T3, Protein cereblon/Signal transducer and activator of transcription 3; assay: In vivo protac activity at CRBN/STAT3 degradation in SCID mouse xenografted with human MOLM16 cells assessed as reduction in STAT3 in tumor tissue at 50 mg/kg, iv measured after 24 hrs by immunoblotting analysis; type: functional, organism-based; procedure, shortened: as §5
Target sequence in this assay (P40763 2-770 limits assumed): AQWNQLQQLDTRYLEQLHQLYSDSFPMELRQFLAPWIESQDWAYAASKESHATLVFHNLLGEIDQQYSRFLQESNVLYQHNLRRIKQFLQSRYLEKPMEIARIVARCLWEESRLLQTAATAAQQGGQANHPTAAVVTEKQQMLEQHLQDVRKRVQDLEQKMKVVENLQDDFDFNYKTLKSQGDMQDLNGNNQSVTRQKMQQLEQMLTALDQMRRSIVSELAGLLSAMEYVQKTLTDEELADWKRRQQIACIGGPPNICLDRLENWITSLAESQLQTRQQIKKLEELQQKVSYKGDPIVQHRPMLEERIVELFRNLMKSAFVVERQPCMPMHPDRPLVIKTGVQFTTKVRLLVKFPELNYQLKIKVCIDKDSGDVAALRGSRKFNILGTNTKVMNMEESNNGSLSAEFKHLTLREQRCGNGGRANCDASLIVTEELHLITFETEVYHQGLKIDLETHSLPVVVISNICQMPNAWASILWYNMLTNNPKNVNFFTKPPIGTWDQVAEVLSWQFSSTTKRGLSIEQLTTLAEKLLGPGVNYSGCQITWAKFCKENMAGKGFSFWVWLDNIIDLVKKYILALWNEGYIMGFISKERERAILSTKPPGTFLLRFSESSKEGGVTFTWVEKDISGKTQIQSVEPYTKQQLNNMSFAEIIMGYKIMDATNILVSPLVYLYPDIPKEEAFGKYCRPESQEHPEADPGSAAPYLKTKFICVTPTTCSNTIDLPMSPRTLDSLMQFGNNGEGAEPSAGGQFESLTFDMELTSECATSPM
Target sequence in this assay (Q96SW2 whole entry partner): as the sequence (Q96SW2 whole entry) above

T2 sequence (P42226 2-847 limits assumed): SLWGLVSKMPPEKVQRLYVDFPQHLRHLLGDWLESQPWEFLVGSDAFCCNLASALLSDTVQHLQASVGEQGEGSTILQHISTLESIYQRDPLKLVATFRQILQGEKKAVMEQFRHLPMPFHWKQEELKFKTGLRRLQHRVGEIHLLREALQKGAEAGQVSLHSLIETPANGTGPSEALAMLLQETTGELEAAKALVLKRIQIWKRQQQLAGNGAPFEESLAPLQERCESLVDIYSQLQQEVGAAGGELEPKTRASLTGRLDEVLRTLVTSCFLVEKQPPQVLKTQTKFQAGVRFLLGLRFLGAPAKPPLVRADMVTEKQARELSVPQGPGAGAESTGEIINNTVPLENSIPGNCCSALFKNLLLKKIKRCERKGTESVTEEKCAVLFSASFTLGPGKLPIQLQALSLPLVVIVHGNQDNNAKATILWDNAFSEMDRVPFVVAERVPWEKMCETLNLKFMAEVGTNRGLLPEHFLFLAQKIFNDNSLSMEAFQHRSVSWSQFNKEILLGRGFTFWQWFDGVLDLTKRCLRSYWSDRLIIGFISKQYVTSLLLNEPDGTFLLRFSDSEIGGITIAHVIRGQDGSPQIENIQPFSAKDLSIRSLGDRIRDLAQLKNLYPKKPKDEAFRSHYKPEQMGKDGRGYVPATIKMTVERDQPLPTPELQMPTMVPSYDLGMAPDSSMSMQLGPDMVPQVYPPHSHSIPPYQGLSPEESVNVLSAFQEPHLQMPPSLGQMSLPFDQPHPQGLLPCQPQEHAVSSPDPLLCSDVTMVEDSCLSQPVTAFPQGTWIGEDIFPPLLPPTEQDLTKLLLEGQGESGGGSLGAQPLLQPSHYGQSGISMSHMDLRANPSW
T2 sequence (Q96SW2 whole entry partner): as the sequence (Q96SW2 whole entry) above
Chain of Signal transducer and activator of transcription 3 (P40763 whole entry): as the sequence (P40763 whole entry) above
Chain of Protein cereblon/Signal transducer and activator of transcription 2 (Homo sapiens) (P52630 whole entry, looked up): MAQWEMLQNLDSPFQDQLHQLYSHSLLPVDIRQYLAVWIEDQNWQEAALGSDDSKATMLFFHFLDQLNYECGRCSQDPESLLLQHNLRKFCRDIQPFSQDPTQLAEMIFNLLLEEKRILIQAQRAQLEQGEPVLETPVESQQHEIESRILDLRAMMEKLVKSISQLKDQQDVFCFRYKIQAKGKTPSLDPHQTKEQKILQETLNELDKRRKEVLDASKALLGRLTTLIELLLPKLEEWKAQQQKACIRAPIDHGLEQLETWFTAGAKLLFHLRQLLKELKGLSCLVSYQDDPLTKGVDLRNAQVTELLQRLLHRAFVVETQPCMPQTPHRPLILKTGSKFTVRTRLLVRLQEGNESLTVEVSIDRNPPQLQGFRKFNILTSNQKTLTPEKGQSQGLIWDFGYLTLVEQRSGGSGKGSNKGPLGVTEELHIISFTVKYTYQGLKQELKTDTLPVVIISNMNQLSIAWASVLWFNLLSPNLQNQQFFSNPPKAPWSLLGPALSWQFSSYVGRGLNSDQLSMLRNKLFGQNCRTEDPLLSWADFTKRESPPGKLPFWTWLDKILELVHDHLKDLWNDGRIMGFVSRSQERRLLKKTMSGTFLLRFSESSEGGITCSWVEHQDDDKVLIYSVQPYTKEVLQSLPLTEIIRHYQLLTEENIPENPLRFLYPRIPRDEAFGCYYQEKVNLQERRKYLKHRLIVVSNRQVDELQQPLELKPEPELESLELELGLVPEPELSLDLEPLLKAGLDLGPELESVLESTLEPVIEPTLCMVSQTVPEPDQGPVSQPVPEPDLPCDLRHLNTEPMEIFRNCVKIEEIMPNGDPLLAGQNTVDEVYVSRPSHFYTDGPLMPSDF
Chain of Protein cereblon/Signal transducer and activator of transcription 2 (Homo sapiens) (Q96SW2 whole entry, looked up): as the sequence (Q96SW2 whole entry) above

SMILES	Activity [1]	Activity [2]	Kd [3] [µM]	Activity [4]	Activity [5]	Drug metabolism [6] [%]	Activity [7]	Activity [8]	t1/2 [9] [h]	Activity [10]	Drug metabolism [11] [%]	DC50 [12] [µM]	Drug metabolism [13]	Activity [14]
NC(=O)CC[C@H](NC(=O)[C@@H]1CC[C@@H]2CCN(C(=O)CCCCCC#Cc3cccc4c3CN(C3CCC(=O)NC3=O)C4=O)C[C@H](NC(=O)c3cc4cc(C(=O)P(=O)(O)O)ccc4[nH]3)C(=O)N21)C(=O)NC(c1ccccc1)c1ccccc1 (some centres undefined)	Active	Active	> 0.01	Active	–	–	–	–	–	–	–	–	–	–
NC(=O)CC[C@H](NC(=O)[C@@H]1CC[C@@H]2CCN(C(=O)CCCCCC#Cc3cccc4c3CN(C3CCC(=O)NC3=O)C4=O)C[C@H](NC(=O)c3cc4cc(C(F)(F)P(=O)(O)O)ccc4[nH]3)C(=O)N21)C(=O)NC(c1ccccc1)c1ccccc1 (some centres undefined)	–	–	–	–	inactive	50	inactive	inactive	22	inactive	90	2.5	Metabolite not detected	Active
